In ChEMBL document CHEMBL3272137, “Narcotic antagonists. Synthesis and evaluation of some subsituted 1,2,3,4,5,6-hexahydro-1,4:2,6-dimethano-3-benzazocines” (J Med Chem, 1977):
Activity calls are given as the source filed them. No cut-off for these calls is given here.

Tests used:
Mus musculus [1] = assay: Analgesic activity in sc dosed mouse assessed as inhibition of phenylquinone-induced writhing; format: functional
Summary of the method: (§1)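 Given subcutaneously as salts in aqueous solution, with doses expressed as free base. ED50 was derived by probit analysis of dose-response data using at least three dose levels and at least six animals per dose level.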

Mus musculus [2] = assay: Narcotic antagonist activity in sc dosed mouse assessed as inhibition of oxymorphone-induced narcosis; format: functional; summary of the method: as §1
Mus musculus [3] = assay: Narcotic antagonist activity in sc dosed mouse assessed as inhibition of oxymorphone-induced straub tail response; format: functional; summary of the method: as §1
Rattus norvegicus = assay: Narcotic antagonist activity in sc dosed rat assessed as inhibition of morphine-induced analgesic activity by tail flick test; format: functional; summary of the method: as §1
Mus musculus [4] = assay: Toxicity in mouse assessed as convulsion at 80 mg/kg, sc; format: organism-based; design: dose 80 mg/kg, route subcutaneous; details: in vivo
Summary of the method: (§2)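 Given subcutaneously as salts in aqueous solution, with dose expressed as free base.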

Mus musculus [5] = assay: Toxicity in mouse assessed as tremor at 40 mg/kg, sc; format: organism-based; design: dose 40 mg/kg, route subcutaneous; details: in vivo; summary of the method: as §2
Mus musculus [6] = assay: Narcotic antagonist activity in mouse assessed as inhibition of oxymorphone-induced straub tail response at 40 mg/kg, sc; format: functional, organism-based; design: dose 40 mg/kg; summary of the method: as §2
Mus musculus [7] = assay: Toxicity in mouse assessed as convulsion at 40 mg/kg, sc; format: organism-based; design: dose 40 mg/kg, route subcutaneous; details: in vivo; summary of the method: as §2
Mus musculus [8] = assay: Analgesic activity in mouse assessed as inhibition of phenylquinone-induced writhing at 40 mg/kg, sc; format: functional, organism-based; design: dose 40 mg/kg; summary of the method: as §2
Mus musculus [9] = assay: Toxicity in mouse assessed as depression at 40 mg/kg, sc; format: organism-based; design: dose 40 mg/kg, route subcutaneous; details: in vivo; summary of the method: as §2

SMILES	ED50 (Mus musculus [1])	ED50 (Mus musculus [2])	ED50 (Mus musculus [3])	ED50 (Rattus norvegicus)	Activity (Mus musculus [4])	Activity (Mus musculus [5])	inhibition (Mus musculus [6])	Activity (Mus musculus [7])	inhibition (Mus musculus [8])	Activity (Mus musculus [9])
CC(C)=CCN1CC[C@]2(C)c3cc(O)ccc3C[C@H]1[C@H]2C [(+)-PENTAZOCINE]	3.7 mg/kg	10.1 mg/kg	12 mg/kg							
C=CCN1CC[C@]23c4c5ccc(O)c4O[C@H]2[C@@H](O)C=C[C@H]3[C@H]1C5 [NALORPHINE]	0.77 mg/kg	0.58 mg/kg		0.38 mg/kg						
C=CCN1C2CC3c4ccc(O)cc4C(CC)(C2)CC31 (stereo unspecified)	20 mg/kg	1 mg/kg	8 mg/kg	3.3 mg/kg	Toxic	Toxic				
CCC12CC3CC(c4ccc(O)cc41)C(C2)N3 (stereo unspecified)	12.9 mg/kg				Toxic		inactive	Toxic		
CC12CC3CC(c4ccc(O)cc41)C(C2)N3 (stereo unspecified)					Toxic					
CC12CC3CC(c4ccc(O)cc41)C(C2)N3CC1CCC1 (stereo unspecified)					Toxic		inactive		inactive	
CN1C2CC3c4ccc(O)cc4C(C)(C2)CC31 (stereo unspecified)	31.8 mg/kg				Toxic		inactive			
CCC12CC3CC(c4ccc(O)cc41)C(C2)N3CC1CCC1 (stereo unspecified)		5 mg/kg	15 mg/kg	10 mg/kg	Toxic			Toxic	inactive	
CCC12CC3CC(c4ccc(O)cc41)C(C2)N3CC1CC1 (stereo unspecified)		0.32 mg/kg	2.24 mg/kg	0.44 mg/kg	Toxic				Active	
CC12CC3CC(c4ccc(O)cc41)C(C2)N3CCC1CC1 (stereo unspecified)					Toxic		inactive		inactive	
CN1CC[C@]23c4c5ccc(O)c4O[C@H]2[C@@H](O)C=C[C@H]3[C@H]1C5 [MORPHINE]	0.26 mg/kg									
CCC12CC3CC(c4ccc(O)cc41)C(C2)N3CCC1CC1 (stereo unspecified)			> 20 mg/kg	> 20 mg/kg	Toxic				Active	Toxic
CC12CC3CC(c4ccc(O)cc41)C(C2)N3CC1CC1 (stereo unspecified)		0.63 mg/kg	0.96 mg/kg	0.64 mg/kg	Toxic				Active	
CCC12CC3CC(c4ccc(O)cc41)C(C2)N3C (stereo unspecified)	24.3 mg/kg				Toxic		inactive			
